Laboratory results reported in ChEMBL document CHEMBL3769357, “Phosphoramidate protides of five flavones and their antiproliferative activity against HepG2 and L-O2 cell lines” (Eur J Med Chem, 2016).

Tests used:
[1] = system: HepG2; assay: Induction of apoptosis in human HepG2 cells assessed as early apoptotic cells at IC50 after 4 hrs by annexin V-FITC/propidium iodide staining-based flow cytometry (reference value: 0.41%); assay type: functional
[2] = system: HepG2; assay: Induction of apoptosis in human HepG2 cells assessed as viable cells at IC50 after 4 hrs by annexin V-FITC/propidium iodide staining-based flow cytometry (reference value: 98.6%); assay type: functional
[3] = system: HepG2; assay: Induction of cell cycle arrest in human HepG2 cells assessed as accumulation at S phase at IC50 after 24 hrs by propidium iodide staining-based flow cytometry (reference value: 16.1%); assay type: functional
[4] = system: HepG2; assay: Induction of apoptosis in human HepG2 cells assessed as viable cells at IC50 after 24 hrs by annexin V-FITC/propidium iodide staining-based flow cytometry (reference value: 90.5%); assay type: functional
[5] = system: HepG2; assay: Induction of cell cycle arrest in human HepG2 cells assessed as accumulation at G0/G1 phase at IC50 after 24 hrs by propidium iodide staining-based flow cytometry (reference value: 67.5%); assay type: functional
[6] = system: HepG2; assay: Induction of cell cycle arrest in human HepG2 cells assessed as accumulation at G2/M phase at IC50 after 24 hrs by propidium iodide staining-based flow cytometry (reference value: 16.4%); assay type: functional
[7] = system: HepG2; assay: Induction of apoptosis in human HepG2 cells assessed as late apoptotic cells at IC50 after 24 hrs by annexin V-FITC/propidium iodide staining-based flow cytometry (reference value: 1.77%); assay type: functional
[8] = system: HepG2; assay: Induction of apoptosis in human HepG2 cells assessed as nectrotic cells at IC50 after 4 hrs by annexin V-FITC/propidium iodide staining-based flow cytometry (reference value: 0.46%); assay type: functional
[9] = system: HepG2; assay: Induction of apoptosis in human HepG2 cells assessed as late apoptotic cells at IC50 after 4 hrs by annexin V-FITC/propidium iodide staining-based flow cytometry (reference value: 0.53%); assay type: functional
[10] = system: HepG2; assay: Selectivity index, ratio of IC50 for human LO2 cells to human HepG2 cells
[11] = system: HepG2; assay: Induction of apoptosis in human HepG2 cells assessed as nectrotic cells at IC50 after 24 hrs by annexin V-FITC/propidium iodide staining-based flow cytometry (reference value: 6.70%); assay type: functional
[12] = system: HepG2; assay: Induction of apoptosis in human HepG2 cells assessed as early apoptotic cells at IC50 after 24 hrs by annexin V-FITC/propidium iodide staining-based flow cytometry (reference value: 0.41%)
[13] = Cytotoxicity against human LO2 cells after 48 hrs by MTT assay; assay type: cell-based; conditions: L02, 48 h
In short: (§1)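 After 48 h, MTT (5 mg/mL in PBS) added, 4 h at 37 °C, DMSO added, absorbance read at 570 nm. IC50 is the 50% growth-inhibition concentration, mean of three independent experiments.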

[14] = system: HepG2; assay: Antiproliferative activity against human HepG2 cells after 48 hrs by MTT assay; assay type: functional, cell-based; conditions: HepG2, 48 h; in short: as §1

| IC50 [14] [µM] | SMILES | Ratio IC50 [10] | IC50 [13] [µM] | also measured |
| --- | --- | --- | --- | --- |
| 9 | COC(=O)[C@H](C)NP(=O)(Oc1ccccc1)Oc1cc(OC(C)=O)c2c(=O)cc(-c3ccc(OC(C)=O)cc3)oc2c1 (stereo not given in full) | 2.467 | 22.2 | Activity [1]: 0.45%; Activity [2]: 89.02%; Activity [3]: 16.4%; Activity [4]: 85.42%; Activity [5]: 11%; Activity [6]: 72.6%; Activity [7]: 3.4%; Activity [8]: 3.58%; Activity [9]: 6.95%; Activity [11]: 9.88%; Activity [12]: 1.31% |
| 5.8 | C#Cc1cccc(Nc2ncnc3cc(OCCOC)c(OCCOC)cc23)c1 [ERLOTINIB] | 3.19 | 18.5 |  |
| 27.1 | COC(=O)[C@H](Cc1ccccc1)NP(=O)(Oc1ccccc1)Oc1cc(OC(C)=O)c2c(=O)cc(-c3ccc(OC(C)=O)c(OC(C)=O)c3)oc2c1 (stereo not given in full) | 1.118 | 30.3 |  |
| 27.3 | COC(=O)[C@@H](NP(=O)(Oc1ccccc1)Oc1cc(O)c2c(=O)cc(-c3ccc(O)cc3)oc2c1)C(C)C (stereo not given in full) | 0.952 | 26 |  |
| 72.3 | COC(=O)[C@H](CC(C)C)NP(=O)(Oc1ccccc1)Oc1cc(O)c2c(=O)c(-c3ccc(O)cc3)coc2c1 (stereo not given in full) | 0.667 | 48.2 |  |
| 16.6 | COC(=O)[C@@H](NP(=O)(Oc1ccccc1)Oc1cc(O)c2c(=O)cc(-c3ccc(O)c(O)c3)oc2c1)C(C)C (stereo not given in full) | 0.494 | 8.2 |  |
| 48.8 | COC(=O)CNP(=O)(Oc1ccccc1)Oc1ccc2c(=O)c(-c3ccc(O)cc3)coc2c1 (stereo not given) | 2.049 | > 100 |  |
| 36.6 | COC(=O)[C@H](Cc1ccccc1)NP(=O)(Oc1ccccc1)Oc1cc(O)c2c(=O)cc(-c3ccc(O)cc3)oc2c1 (stereo not given in full) | >2.732 | > 100 |  |
| > 100 | COC(=O)[C@H](Cc1ccccc1)NP(=O)(Oc1ccccc1)Oc1cc(O)c2c(=O)c(-c3ccc(O)cc3)coc2c1 (stereo not given in full) |  | > 100 |  |
| 60.2 | COC(=O)[C@H](Cc1ccccc1)NP(=O)(Oc1ccccc1)Oc1ccc2c(=O)c(-c3ccc(OC(C)=O)cc3)coc2c1 (stereo not given in full) | >1.66 | > 100 |  |
| 26.4 | COC(=O)CNP(=O)(Oc1ccccc1)Oc1cc(OC(C)=O)c2c(=O)cc(-c3ccc(OC(C)=O)c(OC(C)=O)c3)oc2c1 (stereo not given) | 2.163 | 57.1 |  |
| > 100 | COC(=O)CNP(=O)(Oc1ccccc1)Oc1cc(O)c2c(=O)c(-c3ccc(O)cc3)coc2c1 (stereo not given) | <0.445 | 44.5 |  |
| 27.3 | COC(=O)[C@H](C)NP(=O)(Oc1ccccc1)Oc1cc(OC(C)=O)c2c(=O)cc(-c3ccc(OC(C)=O)c(OC(C)=O)c3)oc2c1 (stereo not given in full) | 1.875 | 51.2 |  |
| 35.3 | COC(=O)[C@H](C)NP(=O)(Oc1ccccc1)Oc1cc(O)c2c(=O)cc(-c3ccccc3)oc2c1 (stereo not given in full) | 1.765 | 62.3 |  |
| 59.7 | COC(=O)CNP(=O)(Oc1ccccc1)Oc1cc(O)c2c(=O)cc(-c3ccc(O)cc3)oc2c1 (stereo not given) | 1.198 | 71.5 |  |
| 66 | COC(=O)[C@H](CC(C)C)NP(=O)(Oc1ccccc1)Oc1ccc2c(=O)c(-c3ccc(O)cc3)coc2c1 (stereo not given in full) | 0.723 | 47.7 |  |
| 15.7 | COC(=O)[C@H](Cc1ccccc1)NP(=O)(Oc1ccccc1)Oc1cc(O)c2c(=O)cc(-c3ccc(O)c(O)c3)oc2c1 (stereo not given in full) | 2.49 | 39.1 |  |
| 57.2 | COC(=O)[C@H](C)NP(=O)(Oc1ccccc1)Oc1cc(O)c2c(=O)c(-c3ccc(O)cc3)coc2c1 (stereo not given in full) | 0.274 | 15.7 |  |
| 37.2 | COC(=O)[C@H](CC(C)C)NP(=O)(Oc1ccccc1)Oc1cc(O)c2c(=O)cc(-c3ccc(O)cc3)oc2c1 (stereo not given in full) | 1.419 | 52.8 |  |
| > 100 | COC(=O)[C@H](CC(C)C)NP(=O)(Oc1ccccc1)Oc1cc(O)c2c(=O)cc(-c3ccccc3)oc2c1 (stereo not given in full) |  | > 100 |  |

| IC50 [14] [µM] | SMILES | Ratio IC50 [10] | IC50 [13] [µM] | also measured |
| --- | --- | --- | --- | --- |
| 22.1 | COC(=O)[C@H](CC(C)C)NP(=O)(Oc1ccccc1)Oc1cc(OC(C)=O)c2c(=O)cc(-c3ccc(OC(C)=O)cc3)oc2c1 (stereo not given in full) | 2.706 | 59.8 |  |
| 52.1 | COC(=O)[C@H](Cc1ccccc1)NP(=O)(Oc1ccccc1)Oc1ccc2c(=O)c(-c3ccc(O)cc3)coc2c1 (stereo not given in full) | 0.754 | 39.3 |  |
| 39.7 | COC(=O)CNP(=O)(Oc1ccccc1)Oc1cc(OC(C)=O)c2c(=O)c(-c3ccc(OC(C)=O)cc3)coc2c1 (stereo not given) | 1.39 | 55.2 |  |
| 63.2 | COC(=O)[C@H](Cc1ccccc1)NP(=O)(Oc1ccccc1)Oc1cc(OC(C)=O)c2c(=O)c(-c3ccc(OC(C)=O)cc3)coc2c1 (stereo not given in full) | 1.582 | > 100 |  |
| 47.8 | COC(=O)CNP(=O)(Oc1ccccc1)Oc1cc(OC(C)=O)c2c(=O)cc(-c3ccc(OC(C)=O)cc3)oc2c1 (stereo not given) | >2.092 | > 100 |  |
| 42.6 | COC(=O)CNP(=O)(Oc1ccccc1)Oc1cc(O)c2c(=O)cc(-c3ccccc3)oc2c1 (stereo not given) | 2.265 | 96.5 |  |
| 21.1 | COC(=O)[C@@H](NP(=O)(Oc1ccccc1)Oc1cc(O)c2c(=O)cc(-c3ccccc3)oc2c1)C(C)C (stereo not given in full) | >5 | > 100 |  |
| 5.5 | COC(=O)[C@H](C)NP(=O)(Oc1ccccc1)Oc1ccc2c(=O)c(-c3ccc(OC(C)=O)cc3)coc2c1 (stereo not given in full) | 4.418 | 24.3 | Activity [1]: 0.69%; Activity [2]: 97.12%; Activity [3]: 1.2%; Activity [4]: 51.19%; Activity [5]: 0.7%; Activity [6]: 98.1%; Activity [7]: 2.56%; Activity [8]: 0.76%; Activity [9]: 1.43%; Activity [11]: 2.08%; Activity [12]: 44.16% |
| 18.4 | COC(=O)[C@@H](NP(=O)(Oc1ccccc1)Oc1cc(OC(C)=O)c2c(=O)cc(-c3ccc(OC(C)=O)cc3)oc2c1)C(C)C (stereo not given in full) | 1.59 | 29.4 |  |
| 54 | COC(=O)[C@H](CC(C)C)NP(=O)(Oc1ccccc1)Oc1cc(OC(C)=O)c2c(=O)c(-c3ccc(OC(C)=O)cc3)coc2c1 (stereo not given in full) | 1.113 | 60.1 |  |
| 47.7 | COC(=O)CNP(=O)(Oc1ccccc1)Oc1cc(O)c2c(=O)cc(-c3ccc(O)c(O)c3)oc2c1 (stereo not given) | 1 | 47.7 |  |
| 60 | COC(=O)[C@H](CC(C)C)NP(=O)(Oc1ccccc1)Oc1ccc2c(=O)c(-c3ccc(OC(C)=O)cc3)coc2c1 (stereo not given in full) | 0.747 | 44.8 |  |
| 34.7 | COC(=O)[C@H](C)NP(=O)(Oc1ccccc1)Oc1cc(O)c2c(=O)cc(-c3ccc(O)cc3)oc2c1 (stereo not given in full) | 1.017 | 35.3 |  |
| 22.4 | COC(=O)[C@H](CC(C)C)NP(=O)(Oc1ccccc1)Oc1cc(O)c2c(=O)cc(-c3ccc(O)c(O)c3)oc2c1 (stereo not given in full) | 1.581 | 34 |  |
| 21 | COC(=O)[C@H](CC(C)C)NP(=O)(Oc1ccccc1)Oc1cc(OC(C)=O)c2c(=O)cc(-c3ccc(OC(C)=O)c(OC(C)=O)c3)oc2c1 (stereo not given in full) | 1.819 | 38.2 |  |
| > 100 | O=c1cc(-c2ccccc2)oc2cc(O)cc(O)c12 [CHRYSIN] |  | > 100 |  |
| > 100 | COC(=O)[C@H](Cc1ccccc1)NP(=O)(Oc1ccccc1)Oc1cc(O)c2c(=O)cc(-c3ccccc3)oc2c1 (stereo not given in full) |  | > 100 |  |
| 38.5 | COC(=O)[C@H](Cc1ccccc1)NP(=O)(Oc1ccccc1)Oc1cc(OC(C)=O)c2c(=O)cc(-c3ccc(OC(C)=O)cc3)oc2c1 (stereo not given in full) | 1.192 | 45.9 |  |
| > 100 | COC(=O)CNP(=O)(Oc1ccccc1)Oc1ccc2c(=O)c(-c3ccc(OC(C)=O)cc3)coc2c1 (stereo not given) |  | > 100 |  |
| 28.8 | COC(=O)[C@H](C)NP(=O)(Oc1ccccc1)Oc1ccc2c(=O)c(-c3ccc(O)cc3)coc2c1 (stereo not given in full) | 0.712 | 20.5 |  |

| SMILES | IC50 [14] [µM] | Ratio IC50 [10] | IC50 [13] [µM] | also measured |
| --- | --- | --- | --- | --- |
| O=c1cc(-c2ccc(O)c(O)c2)oc2cc(O)cc(O)c12 [LUTEOLIN] | 34.7 | >2.882 | > 100 |  |
